Sampled rows, rich in hits. Any-hit rate of the full collection: about 4.9%.
NPY Y2 blocker: antagonists of human neuropeptide Y receptor Y2 | NPY-Y2 expressing cells, antagonist mode | inhibition, % at 2.7 µM | 0.99% of 140,000 active | AID 793; in the data active = inhibition above about 17%;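 note: 0% = vehicle with agonist challenge and 100% = reference antagonist with challenge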
NPY Y1 blocker: blocks the human neuropeptide Y Y1 receptor; inhibition, % at 3.6 µM; 1% of 200,000 active; P25929; HEK293-CNG Y1 cells, membrane potential fluorescence; NPY at EC95, then isoproterenol;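 active = inhibition above the campaign mean inhibition of all tested compounds plus 3 SD, cut at about 20% in these data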;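 note: 0% = DMSO wells given NPY plus isoproterenol and 100% = isoproterenol alone without NPY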
Target sequence (P25929 whole entry, looked up): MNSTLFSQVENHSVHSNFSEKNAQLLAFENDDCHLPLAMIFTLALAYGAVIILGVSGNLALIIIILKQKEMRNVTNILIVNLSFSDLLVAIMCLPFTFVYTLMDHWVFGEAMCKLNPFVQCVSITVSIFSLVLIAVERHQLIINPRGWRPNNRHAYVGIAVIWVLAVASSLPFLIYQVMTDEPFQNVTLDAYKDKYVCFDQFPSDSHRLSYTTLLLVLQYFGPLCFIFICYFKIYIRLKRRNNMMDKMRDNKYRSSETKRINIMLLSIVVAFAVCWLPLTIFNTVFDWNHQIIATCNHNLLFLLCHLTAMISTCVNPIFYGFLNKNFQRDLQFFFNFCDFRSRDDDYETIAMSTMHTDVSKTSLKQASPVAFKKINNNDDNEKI
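Benchmarks – high control isoproterenol alone, low control NPY with isoproterenol · Material – HEK293 Y1/CNG channel cell line · Times – dye 3 h, compound 60 min room temperature, stimulation 45 min · Probe or stimulus – NPY (25 nM), isoproterenol (1 µM), Ro 20-1724 (25 µM) · Evaluation – % inhibition of NPY effect · Signal – fluorescence, membrane potential probe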
RAM inhibit: inhibitors of the yeast RAM network; S. cerevisiae dse1pr::URA3 reporter, 5-FOA growth OD615, 2 d; analog-sensitive cbk1-as2 kinase mutant strain; inhibition, % at 50 µM; 1.8% of 190,000 active; AID 868;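 active = inhibition above a set limit, 3 SD over mean compound inhibition, cut at about 8.4% in these data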;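 note: 0% = DMSO-only wells with no growth and 100% = 10 µM 1-NA-PP1 full growth; inhibition rescues growth on 5-FOA so higher OD means more RAM inhibition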
NPY-Y2 PAM-ag: human NPY-Y2 potentiation or agonism, primary screen | P49146 | cells expressing NPY-Y2, potentiator/agonist read-out | 0.45% of 220,000 active | AID 1359 | activation, % at 3.6 µM; in the data active = activation above about 27%;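 note: cells stimulated with NPY near EC25 plus isoproterenol at EC100; 0% = vehicle plus submaximal agonist and 100% = vehicle plus saturating agonist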
WT yeast gro inh: growth inhibition of WT yeast, mitochondrial fusion screen; mitochondrial fusion phenotypic screen, WT strain; inhibition, % at 10 µM; 2.1% of 190,000 active; AID 1362; in the data active = inhibition above about 58%; tested in S. cerevisiae
NPY1 pot ag: human NPY-Y1 potentiation or agonism, primary screen | P25929 | NPY-Y1 expressing cells, potentiator/agonist activation | activation, % at 3.6 µM | 0.37% of 220,000 active | AID 1304; in the data active = activation above about 33%, passing the limit was not always enough;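 note: cells stimulated with NPY at EC10 then isoproterenol at EC100; 0% = low agonist plus stimulus and 100% = saturating agonist plus stimulus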
Active calls of the source: *; · = not tested or not shown.

SMILES	NPY Y2 blocker	NPY Y1 blocker	RAM inhibit	NPY-Y2 PAM-ag	WT yeast gro inh	NPY1 pot ag
C(=C\c1ccccc1)/CSc1nnc(-c2ccccc2)n1Cc1ccco1	25*	21*	4	-21	5	-33
Cc1cc2ccccc2c(=O)n1CC(=O)N1CCN(c2cccc(Cl)c2)CC1	3	0	5	12	-33	21
O=C(NCCCn1ccnc1)Nc1ccc(Cl)c(Cl)c1	1	3	0	1	27	-18
O=C(COc1ccc(Cl)cc1Cl)NNC(=S)NCc1ccco1	·	9	5	12	76*	18
CN(C(=O)c1ccc(COc2ccccc2Br)o1)c1ccccc1	·	1	2	-9	67*	-10
CC(C)(C)c1ccc(C(O)CCCN2CCC(C(O)(c3ccccc3)c3ccccc3)CC2)cc1 (configuration not stated)	5	9	0	-26	92*	-21
Cc1ccc(C(=O)NCC2(c3ccccc3)CCCC2)cc1	-1	-5	3	4	14	9
COc1cc(C(=O)N2CCC(n3c(C)nc4cc(F)ccc43)CC2)cc(OC)c1OC	0	-1	0	1	-15	-8
Cc1cc(/C=C\c2nc(O)c([N+](=O)[O-])c(=O)[nH]2)c(C)n1-c1ccccc1	·	7	8.7*	-4	6	-17
NC(=O)Cc1nc(-c2ccc(Br)cc2)cs1	0	4	0	10	-16	14
COc1ccc(CN(C(=O)CSc2nnc(-c3c[nH]c4ccccc34)o2)c2ccc(F)cc2)cc1OC	3	5	9.9*	-9	37	-6
CCOC(=O)c1cc(C)n(-c2ccc(Cl)cc2)c1C	·	·	·	-9	·	-22
COC(=O)CCC(=O)Nc1sc(Cc2ccccc2)c(C)c1C(N)=O	·	-2	1	8	64*	-1
Oc1ccccc1C1CC(c2cccs2)=NC(c2ccc(Cl)cc2)N1 (configuration not stated)	·	-3	0	1	73*	10
COc1cc(C)ccc1OCCOc1c(Cl)cc(Cl)cc1Cl	0	7	9.9*	9	2	-22
CCOC(=O)c1cc(CC)sc1NC(=O)c1cc(OCC)c(OCC)c(OCC)c1	3	-4	10*	-18	-12	16
CC1CN(c2nc(-c3ccccc3)nc3ccccc23)CC(C)O1 (configuration not stated)	4	9	0	-7	-6	-4
CCc1cccc(C)c1NC(=S)N(CCN(C)C)C(C)c1ccco1 (configuration not stated)	·	·	·	-9	·	-1
CCn1c(CNC(=O)C(C)(C)C)nc2ccccc21	2	3	1	5	-3	3
O=C(CSc1nnc(-c2cnccn2)n1Cc1ccco1)c1ccccc1	0	-1	5	10	99*	-1
CN(C)S(=O)(=O)Oc1cccc(C(=O)Nc2ccc(Cl)c(Cl)c2)c1	3	-7	9.9*	-16	17	-28
COC(=O)C1=C(C)N(C)C(=O)NC1c1ccc(O)c(OC)c1 (configuration not stated)	-1	7	2	-10	8	10
Cc1ccc(CSCC(=O)N2CCN(c3ccccc3)CC2)cc1	7	4	7	-11	1	-2
O=c1cc(-c2cccc(F)c2)[nH]c2ccccc12	3	18	1	2	-12	-19
CCN(Cc1ccccc1)C(c1ccc(C(F)(F)F)cc1)c1nnnn1C(C)(C)C (configuration not stated)	4	10	11*	-24	73*	10
SMILES	NPY Y2 blocker	NPY Y1 blocker	RAM inhibit	NPY-Y2 PAM-ag	WT yeast gro inh	NPY1 pot ag
CCOC(=O)c1nnn(-c2nonc2N)c1COc1cc(C)c(Cl)c(C)c1	17	22*	·	-19	·	-35
COc1ccc(CN2C(=O)CS/C2=N/N=C/c2ccccc2)cc1	·	·	·	-8	·	-32
CCc1ccc(C(=O)/C=C/c2ccc([N+](=O)[O-])o2)cc1	8	9	2	-19	60*	-15
O=C(O)c1ccc(CSc2nc(-c3ccccc3)cc(C(F)(F)F)n2)cc1	1	-2	8	10	43	-16
CCN1C/C(=C/c2cccc([N+](=O)[O-])c2)C(=O)/C(=C/c2cccc([N+](=O)[O-])c2)C1	1	3	4	8	88*	-12
Cc1ccc(NC(/C=C/N(C)C)=C/C(=O)C(F)(F)F)c(C)c1	·	-1	-1	-19	80*	-12

Assay outcomes as filed in PubChem BioAssay.
